Experimental data reported in ChEMBL document CHEMBL1821590, “Novel dihydropyrimidines and its pyrazole derivatives: synthesis and pharmacological screening” (Eur J Med Chem, 2011).
≈ marks a conversion by molar mass, not a printed value.

Tests used:
Format in all cases: functional
[1] = Antioxidant activity assessed as nitric oxide radical scavenging activity after 150 mins
Procedure, shortened: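 10 mM sodium nitroprusside (4 mL), PBS pH 7.4 (1 mL) and sample or ascorbic acid in DMSO (1 mL, 12.5–100 µg/mL), incubated 150 min at 25 °C. Nitrite detected with sulphanilic acid (5 min) then naphthylethylenediamine (30 min, diffused light). Read at […]. Triplicate. % inhibition = [1 − (Vt/Vc)] × 100. IC50 derived from it.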

[2] = Antioxidant activity assessed as hydrogen peroxide scavenging activity after 10 mins
Procedure, shortened: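 H2O2 (20 mM) in PBS pH 7.4. 1 mL of sample or ascorbic acid in methanol (12.5–100 µg/mL) added to 2 mL H2O2 solution. A230 read after 10 min. % inhibition = [1 − (Vt/Vc)] × 100. Triplicate, averaged. IC50 derived from % inhibition across concentrations.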

[3] = Antioxidant activity assessed as inhibition of lipid peroxidation using egg lecithin liposomes incubated for 1 hr
Procedure, shortened: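 Egg lecithin (3 mg/mL, phosphate buffer pH 7.4) sonicated 10 min to form liposomes. Sample or ascorbic acid (12.5–100 µg/mL) added. Peroxidation induced with FeCl3 and L-ascorbic acid, 1 h at 37 °C. Stopped with HCl/TCA/TBA/BHA, boiled 15 min, centrifuged, supernatant read at 532 nm. Triplicate. % inhibition vs control. IC50 derived.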

[4] = Antioxidant activity assessed as potassium ferricyanide ion reducing power after 20 mins
Procedure, shortened: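 Oyaizu method. Samples or ascorbic acid in DMF (12.5–100 µg/mL) mixed with 0.2 M phosphate buffer pH 6.6 and 1% potassium ferricyanide, 20 min at 50 °C. 10% TCA added, centrifuged. Supernatant mixed with water and 0.1% FeCl3, read at 700 nm. % = [(Vt/Vc) − 1] × 100. IC50 derived.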

[5] = Antiinflammatory activity assessed as inhibition of albumin denaturation at 100 ug/ml by UV-visible spectrophotometry
Procedure, shortened: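 Compounds dissolved in minimal DMF, diluted in PBS pH 7.4 (final DMF <2.5%). 1 mL test solution (100 µg/mL) plus 1 mL 1% albumin in PBS, 15 min at 27 ± 1 °C, then heated 10 min at 60 ± 1 °C. After cooling, turbidity read at 660 nm. % inhibition = [(Vt/Vc) − 1] × 100 against a no-drug control. Triplicate, averaged. Diclofenac standard.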

Metaphire posthuma [6] = assay: Anthelmintic activity against Pheretima posthuma assessed as time taken for complete parasite paralysis at 0.1% w/v
Procedure, shortened: (§1)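 Earthworms (Pheretima posthuma) exposed to test solutions at 0.1, 0.2 and 0.5% w/v; time in minutes to complete paralysis (worms motionless) recorded. Albendazole as standard. Mean of three determinations ± S.D.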

Metaphire posthuma [7] = assay: Anthelmintic activity against Pheretima posthuma assessed as time taken for complete parasite paralysis at 0.2% w/v; procedure, shortened: as §1
Metaphire posthuma [8] = assay: Anthelmintic activity against Pheretima posthuma assessed as time taken for complete parasite paralysis at 0.5% w/v; procedure, shortened: as §1
Metaphire posthuma [9] = assay: Anthelmintic activity against Pheretima posthuma assessed as time taken for parasite death at 0.1% w/v
Procedure, shortened: (§2)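 Earthworms (Pheretima posthuma, spelled Perituma posthuma in text) exposed to test compounds at 0.1, 0.2 and 0.5% w/v. Albendazole served as standard, with an untreated control. Paralysis was recorded as the time until worms became motionless, then time to death was recorded, in minutes. Each value is the mean of three determinations with S.D.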

Metaphire posthuma [10] = assay: Anthelmintic activity against Pheretima posthuma assessed as time taken for parasite death at 0.2% w/v; procedure, shortened: as §2
Metaphire posthuma [11] = assay: Anthelmintic activity against Pheretima posthuma assessed as time taken for parasite death at 0.5% w/v; procedure, shortened: as §2
Escherichia coli [12] = assay: Antimicrobial activity against Escherichia coli at 25 ug/ml by agar plate diffusion technique; settings: read-out: IZ
Procedure, shortened: (§3)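 Agar plate diffusion against E. coli, P. aeruginosa, S. aureus and B. subtilis, with compounds at 25, 50 and 100 µg/mL. Streptomycin as standard.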

Escherichia coli [13] = assay: Antimicrobial activity against Escherichia coli at 50 ug/ml by agar plate diffusion technique; settings: read-out: IZ; procedure, shortened: as §3
Escherichia coli [14] = assay: Antimicrobial activity against Escherichia coli at 100 ug/ml by agar plate diffusion technique; settings: read-out: IZ; procedure, shortened: as §3
Pseudomonas aeruginosa [15] = assay: Antimicrobial activity against Pseudomonas aeruginosa at 25 ug/ml by agar plate diffusion technique; settings: read-out: IZ; procedure, shortened: as §3
Pseudomonas aeruginosa [16] = assay: Antimicrobial activity against Pseudomonas aeruginosa at 50 ug/ml by agar plate diffusion technique; settings: read-out: IZ; procedure, shortened: as §3
Pseudomonas aeruginosa [17] = assay: Antimicrobial activity against Pseudomonas aeruginosa at 100 ug/ml by agar plate diffusion technique; settings: read-out: IZ; procedure, shortened: as §3
Bacillus subtilis [18] = assay: Antimicrobial activity against Bacillus subtilis at 25 ug/ml by agar plate diffusion technique; settings: read-out: IZ; procedure, shortened: as §3
Bacillus subtilis [19] = assay: Antimicrobial activity against Bacillus subtilis at 50 ug/ml by agar plate diffusion technique; settings: read-out: IZ; procedure, shortened: as §3
Bacillus subtilis [20] = assay: Antimicrobial activity against Bacillus subtilis at 100 ug/ml by agar plate diffusion technique; settings: read-out: IZ; procedure, shortened: as §3
Staphylococcus aureus [21] = assay: Antimicrobial activity against Staphylococcus aureus at 25 ug/ml by agar plate diffusion technique; settings: read-out: IZ; procedure, shortened: as §3
Staphylococcus aureus [22] = assay: Antimicrobial activity against Staphylococcus aureus at 50 ug/ml by agar plate diffusion technique; settings: read-out: IZ; procedure, shortened: as §3
Staphylococcus aureus [23] = assay: Antimicrobial activity against Staphylococcus aureus at 100 ug/ml by agar plate diffusion technique; settings: read-out: IZ; procedure, shortened: as §3
Candida albicans [24] = assay: Antimicrobial activity against Candida albicans at 25 ug/ml by paper disc method; settings: read-out: IZ
Procedure, shortened: (§4)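 Paper disc method against A. niger and C. albicans, with compounds at 25, 50 and 100 µg/mL. Amphotericin-B as standard.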

Candida albicans [25] = assay: Antimicrobial activity against Candida albicans at 50 ug/ml by paper disc method; settings: read-out: IZ; procedure, shortened: as §4
Candida albicans [26] = assay: Antimicrobial activity against Candida albicans at 100 ug/ml by paper disc method; settings: read-out: IZ; procedure, shortened: as §4
Aspergillus niger [27] = assay: Antimicrobial activity against Aspergillus niger at 25 ug/ml by paper disc method; settings: read-out: IZ; procedure, shortened: as §4
Aspergillus niger [28] = assay: Antimicrobial activity against Aspergillus niger at 50 ug/ml by paper disc method; settings: read-out: IZ; procedure, shortened: as §4
Aspergillus niger [29] = assay: Antimicrobial activity against Aspergillus niger at 100 ug/ml by paper disc method; settings: read-out: IZ; procedure, shortened: as §4

| Structure (SMILES) | IC50 [1] [µg/mL] | IC50 [2] [µg/mL] | IC50 [3] [µg/mL] | IC50 [4] [µg/mL] | inhibition [5] [%] | Time (Metaphire posthuma [6]) [min] | Time (Metaphire posthuma [7]) [min] | Time (Metaphire posthuma [8]) [min] | Time (Metaphire posthuma [9]) [min] | Time (Metaphire posthuma [10]) [min] | Time (Metaphire posthuma [11]) [min] | zone of inhibition at 25 µg/mL (Escherichia coli [12]) [mm] | zone of inhibition at 50 µg/mL (Escherichia coli [13]) [mm] | zone of inhibition at 100 µg/mL (Escherichia coli [14]) [mm] | zone of inhibition at 25 µg/mL (Pseudomonas aeruginosa [15]) [mm] | zone of inhibition at 50 µg/mL (Pseudomonas aeruginosa [16]) [mm] | zone of inhibition at 100 µg/mL (Pseudomonas aeruginosa [17]) [mm] | zone of inhibition at 25 µg/mL (Bacillus subtilis [18]) [mm] | zone of inhibition at 50 µg/mL (Bacillus subtilis [19]) [mm] | zone of inhibition at 100 µg/mL (Bacillus subtilis [20]) [mm] | also measured |
| --- | --- | --- | --- | --- | --- | --- | --- | --- | --- | --- | --- | --- | --- | --- | --- | --- | --- | --- | --- | --- | --- |
| CCOC(=O)c1cnn(-c2nc(-c3ccc(Cl)cc3)c(C#N)c(=O)n2C)c1N | 87 (≈ 218 µM) | 94 (≈ 236 µM) | 88 (≈ 221 µM) | 64 (≈ 160 µM) | 64.6 | 49.28 | 41.03 | 34.76 | 64.72 | 58.23 | 56.33 | 14.7 | 19.5 | 25 | 11.8 | 17.1 | 25.7 | 14.2 | 16.7 | 25.4 | zone of inhibition at 25 µg/mL (Staphylococcus aureus [21]): 13.1 mm; zone of inhibition at 50 µg/mL (Staphylococcus aureus [22]): 17.1 mm; zone of inhibition at 100 µg/mL (Staphylococcus aureus [23]): 22 mm; zone of inhibition at 25 µg/mL (Candida albicans [24]): 12.2 mm; zone of inhibition at 50 µg/mL (Candida albicans [25]): 16 mm; zone of inhibition at 100 µg/mL (Candida albicans [26]): 21.8 mm; zone of inhibition at 25 µg/mL (Aspergillus niger [27]): 11.6 mm; zone of inhibition at 50 µg/mL (Aspergillus niger [28]): 15.6 mm; zone of inhibition at 100 µg/mL (Aspergillus niger [29]): 23.8 mm |
| Cn1c(NN)nc(-c2ccccc2O)c(C#N)c1=O | 46 (≈ 179 µM) | 30 (≈ 117 µM) | 34 (≈ 132 µM) | 38 (≈ 148 µM) | 34.4 | 35.42 | 33.85 | 30.13 | 50.13 | 37.1 | 44.1 | 8.39 | 9.58 | 11.2 | 7.27 | 9.17 | 13 | 9.81 | 13.8 | 22.2 | zone of inhibition at 25 µg/mL (Staphylococcus aureus [21]): 10.6 mm; zone of inhibition at 50 µg/mL (Staphylococcus aureus [22]): 12.2 mm; zone of inhibition at 100 µg/mL (Staphylococcus aureus [23]): 17.7 mm; zone of inhibition at 25 µg/mL (Candida albicans [24]): 9.62 mm; zone of inhibition at 50 µg/mL (Candida albicans [25]): 12.5 mm; zone of inhibition at 100 µg/mL (Candida albicans [26]): 17.7 mm; zone of inhibition at 25 µg/mL (Aspergillus niger [27]): 8.24 mm; zone of inhibition at 50 µg/mL (Aspergillus niger [28]): 10.6 mm; zone of inhibition at 100 µg/mL (Aspergillus niger [29]): 16.5 mm |
| CSc1nc(-c2ccc(Cl)cc2)c(C#N)c(=O)n1C | 71 (≈ 243 µM) | 56 (≈ 192 µM) | 54 (≈ 185 µM) | 64 (≈ 219 µM) | 79.1 | 48.15 | 39.29 | 40.51 | 60.96 | 57.38 | 55.12 | 7.08 | 9.82 | 11.7 | 8.85 | 9.62 | 11.9 | 13.8 | 18.1 | 27.3 | zone of inhibition at 25 µg/mL (Staphylococcus aureus [21]): 9.68 mm; zone of inhibition at 50 µg/mL (Staphylococcus aureus [22]): 11.7 mm; zone of inhibition at 100 µg/mL (Staphylococcus aureus [23]): 15.8 mm; zone of inhibition at 25 µg/mL (Candida albicans [24]): 9.27 mm; zone of inhibition at 50 µg/mL (Candida albicans [25]): 13.8 mm; zone of inhibition at 100 µg/mL (Candida albicans [26]): 18.4 mm; zone of inhibition at 25 µg/mL (Aspergillus niger [27]): 9.92 mm; zone of inhibition at 50 µg/mL (Aspergillus niger [28]): 11 mm; zone of inhibition at 100 µg/mL (Aspergillus niger [29]): 18.7 mm |
